From ChEMBL document CHEMBL3227978, “Azetidine derivatives of tricyclic antidepressant agents” (J Med Chem, 1979)
Active and inactive are the calls of the source. No cut-off for these calls is given here.

System: Mus musculus
Test: Antidepressant activity in po dosed ICEM:CET (SPF Caw) mouse assessed as antagonism of reserpine-induced hypothermia administered via gavage 30 mins before reserpine challenge measured 4 hrs after reserpine treatment
Type: functional
Conditions: not given
In short: (§1)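 Groups of ten male mice (18-22 g), fasted 9 h with water until 2 h pre-test. Oral gavage in 0.5% Methocel at doses below the 25 mg/kg screen, 30 min before reserpine 2.5 mg/kg ip. Blepharospasm scored blind at 1 h, rectal temperature at 4 h. ED50 estimated by eye-fit linear plots on semilogarithmic paper.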

| SMILES | ED50 [mg/kg] |
| --- | --- |
| CNC1CN(C2c3ccccc3COc3ccccc32)C1.O=C(O)/C=C/C(=O)O (single isomer, unassigned; (-)) | 14.1 |

System: Mus musculus
Test: Antidepressant activity in ICEM:CET (SPF Caw) mouse assessed as antagonism of reserpine-induced blepharospasm at 25 mg/kg, po administered via gavage 30 mins before reserpine challenge measured 1 hr after reserpine treatment
Type: functional, organism-based
Set-up: dose 25 mg/kg
Conditions: not given
In short: (§2)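 Male mice, 18-22 g, groups of ten, housed the evening before with a 9-h fast and water until 2 h before testing. Gavage dosing at 25 mg/kg in 0.5% Methocel, 30 min before reserpine 2.5 mg/kg ip in 0.5% acetic acid. Read blind: blepharospasm scored (Rubin scale) at 1 h, rectal thermocouple temperature at 4 h.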

| SMILES | Activity |
| --- | --- |
| CC(C)(C)N1CC(N2c3ccccc3Sc3ccccc32)C1 | inactive |
| CC(C)(C)N1CC(N2c3ccccc3COc3ccccc32)C1 | inactive |
| CC(C)(C)N1CC(N2c3ccccc3CCc3ccccc32)C1 | inactive |
| c1ccc2c(c1)Sc1ccccc1N2C1CNC1 | inactive |
| CC(C)(C)N1CC(N2c3ccccc3Sc3ccc(C(F)(F)F)cc32)C1 | inactive |
| CC(C)N1CC(N2c3ccccc3COc3ccccc32)C1 | inactive |
| CC(C)N1CC(CN2c3ccccc3CCc3ccccc32)C1 | inactive |
| CC(C)(C)N1CC(N2c3ccccc3Sc3ccc(Cl)cc32)C1 | inactive |
| c1ccc2c(c1)CCc1ccccc1N2C1CNC1 | inactive |
| CC(C)N1CC(N2c3ccccc3CCc3ccccc32)C1 | inactive |
| c1ccc2c(c1)COc1ccccc1N2CC1CNC1 | inactive |
| CN1CC(N2c3ccccc3CCc3ccccc32)C1 | inactive |

System: Mus musculus
Test: Anticonvulsant activity in po dosed ICEM:CET (SPF Caw) mouse assessed as antagonism of pentylenetetrazole-induced flexor-extensor tonic convulsions administered via gavage 30 mins before pentylenetetrazole challenge
Type: functional
Conditions: not given
In short: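 Male mice, 18-22 g, dosed orally by gavage in 0.5% Methocel (0.1 mL/10 g), starting at a 50 mg/kg screening dose, then graded doses. Pentylenetetrazole 130 mg/kg ip given 30 min later. Ten mice per dose and for controls. Dose preventing flexor-extensor tonic convulsions in 50% of animals read from dose-response curves (ED50).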

| SMILES | ED50 [mg/kg] |
| --- | --- |
| CNC1CN(C2c3ccccc3COc3ccccc32)C1.O=C(O)/C=C/C(=O)O (single isomer, unassigned; (-)) | >50 |

System: Mus musculus
Test: Antidepressant activity in po dosed ICEM:CET (SPF Caw) mouse assessed as antagonism of reserpine-induced blepharospasm administered via gavage 30 mins before reserpine challenge measured 1 hr after reserpine treatment
Type: functional
Conditions: not given
In short: as §1

| SMILES | ED50 [mg/kg] |
| --- | --- |
| CNC1CN(C2c3ccccc3COc3ccccc32)C1.O=C(O)/C=C/C(=O)O (single isomer, unassigned; (-)) | 1.3 |

System: Mus musculus
Test: Antidepressant activity in ICEM:CET (SPF Caw) mouse assessed as antagonism of reserpine-induced hypothermia at 25 mg/kg, po administered via gavage 30 mins before reserpine challenge measured 4 hrs after reserpine treatment
Type: functional, organism-based
Set-up: dose 25 mg/kg
Conditions: not given
In short: as §2

| SMILES | Activity |
| --- | --- |
| CC(C)(C)N1CC(N2c3ccccc3Sc3ccccc32)C1 | inactive |
| CC(C)(C)N1CC(N2c3ccccc3COc3ccccc32)C1 | inactive |
| CC(C)(C)N1CC(N2c3ccccc3CCc3ccccc32)C1 | inactive |
| c1ccc2c(c1)Sc1ccccc1N2C1CNC1 | inactive |
| CC(C)(C)N1CC(N2c3ccccc3Sc3ccc(C(F)(F)F)cc32)C1 | inactive |
| CC(C)N1CC(N2c3ccccc3COc3ccccc32)C1 | inactive |
| CC(C)N1CC(CN2c3ccccc3CCc3ccccc32)C1 | inactive |
| CC(C)(C)N1CC(N2c3ccccc3Sc3ccc(Cl)cc32)C1 | inactive |
| c1ccc2c(c1)CCc1ccccc1N2C1CNC1 | inactive |
| CC(C)N1CC(N2c3ccccc3CCc3ccccc32)C1 | inactive |
| c1ccc2c(c1)COc1ccccc1N2CC1CNC1 | inactive |
| CN1CC(N2c3ccccc3CCc3ccccc32)C1 | inactive |

System: Mus musculus
Test: Orientative acute toxicity in po dosed ICEM:CET (SPF Caw) mouse administered via gavage measured for 60 mins after drug dosing by Irwin's test
Type: organism-based
Conditions: in vivo, 1 h
In short: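 Male ICEM:CET (SPF Caw) mice, 18-22 g. Oral gavage, suspended or dissolved in 0.5% Methocel at 0.1 mL/10 g body weight. Doses of at least 25, 50, 100, 200, 400 and 800 mg/kg, four animals per dose. Animals were observed closely for 60 min after dosing during Irwin's symptomatologic test, and an approximate LD50 was estimated.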

| SMILES | LD50 [mg/kg] |
| --- | --- |
| CNC1CN(C2c3ccccc3COc3ccccc32)C1.O=C(O)/C=C/C(=O)O (single isomer, unassigned; (-)) | 100 |
